# Test results from PMC11338093 (ESMO Open, 2024).
# Assays:
# [1] = tested on: subjects with advanced solid tumors; assay: APG-1387 monotherapy phase I trial: safety; format: in vivo, human
# Procedure, shortened: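 3+3 escalation of 0.3, 0.6, 4.0, 7.0, 12, 20, 30 and 45 mg, given as 30-min i.v. infusion on D1/8/15 with a 1-week rest per 28-day cycle. Safety was monitored by vitals, examination, haematology, biochemistry, thyroid, coagulation and ECG. AEs were graded by CTCAE 4.0 from consent to 90 days after last dose. DLTs were predefined drug-related grade ≥3–4 toxicities in cycle 1. MTD was the level below that with DLTs in ≥2 of 6 subjects.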
# [2] = tested on: advanced solid tumors; assay: APG-1387 monotherapy phase I trial: antitumor activity; format: in vivo, human
# [3] = APG-1387 monotherapy phase I trial: plasma pharmacokinetics; format: in vivo, human
# [4] = tested on: IFN-γ, IL-12/IL-23p40, IL-5, and IL-6; assay: Combination trial: plasma cytokines; format: in vivo, human; details: 4 and 24 h after APG-1387 dosing, 16 subjects
# Procedure, shortened: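 Combination regimen: toripalimab 240 mg i.v. Q3W with the test compound i.v. weekly on D1/8 or D1/8/15. Plasma was collected on C1D1 pre-dose, at 4 and 24 h after the first test compound dose, and on C2D1 and C3D1 before toripalimab. Cytokines were measured by Meso Scale Discovery assay. Post-dose IFN-γ, IL-12, IL-5 and IL-6 were normalised to each subject's baseline.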
# [5] = tested on: NK cell (CD3, −CD16+, and CD56+) populations; assay: Combination trial: peripheral blood lymphocyte subsets by flow cytometry; format: in vivo, human
# Procedure, shortened: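 Combination regimen: toripalimab 240 mg i.v. Q3W plus test compound i.v., either 20–30 mg on D1/8 (3+3 stage) or 45 mg on D1/8/15 (second stage). Peripheral blood (3 ml) was drawn on C1D1, C2D1, C3D1 and at end of treatment. Lymphocyte subsets were analysed by flow cytometry. Post-dose cell proportions were divided by each subject's baseline.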
# [6] = tested on: patients with advanced solid tumors; details: cited from earlier work
# [7] = tested on: adults with refractory solid tumors or lymphoma; details: monotherapy phase I trial; cited from earlier work
# [8] = 28 participants, 30- and 45-mg groups
structure (smiles),measurement,setting,value
CN[C@@H](C)C(=O)N[C@H]1CN(S(=O)(=O)c2cccc(S(=O)(=O)N3CC[C@H]4CC[C@@H](C(=O)NC(c5ccccc5)c5ccccc5)N4C(=O)[C@@H](NC(=O)[C@H](C)NC)C3)c2)CC[C@H]2CC[C@@H](C(=O)NC(c3ccccc3)c3ccccc3)N2C1=O [APG-1387],Dose-limiting toxicities (DLT),"[1]; 0.3-45 mg i.v. D1/8/15 of 28-day cycle, 28 subjects",no DLT occurred
same,Subjects with TRAEs,[1]; 28 participants,21.4%
same,TRAE pruritus,"[1]; 28 participants, 20-mg group",3.6%
same,TRAE elevated ALT,[1]; [8],7.1%
same,TRAE elevated AST,[1]; [8],7.1%
same,TRAE asthenia,"[1]; 28 participants, 45-mg group",3.6%
same,TRAE facial-nerve disorder,"[1]; 28 participants, all in 45-mg group",10.7%
same,Participants with grade ≥3 TRAE (ALT elevation),[1]; 28 subjects,3.6%
same,"Any TRAE, All grade","[1]; all doses, n = 28",6 (21·4) n (%)
same,"Any TRAE, Grade ≥3","[1]; all doses, n = 28",1 (3·6) n (%)
same,"TRAE Alanine aminotransferase elevation, All grade","[1]; all doses, n = 28",2 (7·1) n (%)
same,"TRAE Alanine aminotransferase elevation, Grade ≥3","[1]; all doses, n = 28",1 (3·6) n (%)
same,"TRAE Amylase elevation, All grade","[1]; all doses, n = 28",0 (0) n (%)
same,"TRAE Amylase elevation, Grade ≥3","[1]; all doses, n = 28",0 (0) n (%)
same,"TRAE Aspartate aminotransferase elevation, All grade","[1]; all doses, n = 28",2 (7·1) n (%)
same,"TRAE Aspartate aminotransferase elevation, Grade ≥3","[1]; all doses, n = 28",0 (0) n (%)
same,"TRAE Asthenia, All grade","[1]; all doses, n = 28",1 (3·6) n (%)
same,"TRAE Asthenia, Grade ≥3","[1]; all doses, n = 28",0 (0) n (%)
same,"TRAE Blood creatinine elevation, All grade","[1]; all doses, n = 28",0 (0) n (%)
same,"TRAE Blood creatinine elevation, Grade ≥3","[1]; all doses, n = 28",0 (0) n (%)
same,"TRAE Decreased appetite, All grade","[1]; all doses, n = 28",0 (0) n (%)
same,"TRAE Decreased appetite, Grade ≥3","[1]; all doses, n = 28",0 (0) n (%)
same,"TRAE Facial-nerve disorder, All grade","[1]; all doses, n = 28",3 (10·7) n (%)
same,"TRAE Facial-nerve disorder, Grade ≥3","[1]; all doses, n = 28",0 (0) n (%)
same,"TRAE Headache, All grade","[1]; all doses, n = 28",0 (0) n (%)
same,"TRAE Headache, Grade ≥3","[1]; all doses, n = 28",0 (0) n (%)
same,"TRAE Hypoesthesia, All grade","[1]; all doses, n = 28",0 (0) n (%)
same,"TRAE Hypoesthesia, Grade ≥3","[1]; all doses, n = 28",0 (0) n (%)
same,"TRAE Hypogeusia, All grade","[1]; all doses, n = 28",0 (0) n (%)
same,"TRAE Hypogeusia, Grade ≥3","[1]; all doses, n = 28",0 (0) n (%)
same,"TRAE Hypothyroidism, All grade","[1]; all doses, n = 28",0 (0) n (%)
same,"TRAE Hypothyroidism, Grade ≥3","[1]; all doses, n = 28",0 (0) n (%)
same,"TRAE Immune-mediated pancreatitis, All grade","[1]; all doses, n = 28",0 (0) n (%)
same,"TRAE Immune-mediated pancreatitis, Grade ≥3","[1]; all doses, n = 28",0 (0) n (%)
same,"TRAE Infusion site reaction, All grade","[1]; all doses, n = 28",0 (0) n (%)
same,"TRAE Infusion site reaction, Grade ≥3","[1]; all doses, n = 28",0 (0) n (%)
same,"TRAE Leukopenia, All grade","[1]; all doses, n = 28",0 (0) n (%)
same,"TRAE Leukopenia, Grade ≥3","[1]; all doses, n = 28",0 (0) n (%)
same,"TRAE Lipase elevation, All grade","[1]; all doses, n = 28",0 (0) n (%)
same,"TRAE Lipase elevation, Grade ≥3","[1]; all doses, n = 28",0 (0) n (%)
same,"TRAE Platelet count decrease, All grade","[1]; all doses, n = 28",0 (0) n (%)
same,"TRAE Platelet count decrease, Grade ≥3","[1]; all doses, n = 28",0 (0) n (%)
same,"TRAE Pruritus, All grade","[1]; all doses, n = 28",1 (3·6) n (%)
same,"TRAE Pruritus, Grade ≥3","[1]; all doses, n = 28",0 (0) n (%)
same,"TRAE Rash, All grade","[1]; all doses, n = 28",0 (0) n (%)
same,"TRAE Rash, Grade ≥3","[1]; all doses, n = 28",0 (0) n (%)
same,Maximum tolerated dose (MTD),[1]; doses up to 45 mg,not reached
same,Subjects with treatment-emergent adverse events,"[1]; safety population, 28 participants",89.3%
same,Disease control rate (DCR),[2]; 23 participants,21.7%
same,Best overall response: Complete response,[2]; n 23,0 (0) n (%)
same,Best overall response: Partial response,[2]; n 23,0 (0) n (%)
same,Best overall response: Progressive disease,[2]; n 23,18 (78·3) n (%)
same,Best overall response: Stable disease,[2]; n 23,5 (21·7) n (%)
same,Disease control rate,[2]; n 23,5 (21·7) n (%)
same,Objective response rate,[2]; n 23,0 (0) n (%)
same,Duration of SD with tumor reduction,"[2]; one individual with CRC, 20-mg group",16 weeks
same,Increase of Cmax and AUC0-t with dose,[3]; 0.3-45 mg,approximately dose-proportional
same,Accumulation after multiple dosing,[3]; QW dosing schedule,No significant accumulation
same,Mean rate of clearance,[3]; range across doses,15.9 to 60.7 L/h
same,Mean steady-state volume of distribution (Vss),[3]; range across doses,10.1 to 60.1 L
same,Mean terminal half-life,[3]; range across doses,44.5 to 672 min
same,Median time to maximum plasma concentration (Cmax),"[3]; range across doses, QW i.v. infusion 30 min",0.25 to 0.50 h
same,"Plasma levels of IFN-γ, IL-12/IL-23p40, IL-5, and IL-6",[4],significantly increased
same,NK cell populations in peripheral blood,"[5]; 45-mg dose of APG-1387, combination trial",increased
same,NK cell populations in peripheral blood,"[5]; low doses of APG-1387, combination trial",did not change significantly
CN[C@@H](C)C(=O)N[C@H](C(=O)N1CCC[C@H]1c1nc(C(=O)c2ccc(F)cc2)cs1)C1CCCCC1 [LCL161],Cytokine release syndrome (CRS),"[6]; high doses of 1800, 2100, and 3000 mg",grade 3-4 cytokine release syndrome
same,CR or PR,[6]; monotherapy phase I trial,no participant had a CR or PR
same,Subjects with best response of SD,[6]; monotherapy phase I trial,19%
CC[C@H](NC(=O)[C@H](C)NC)C(=O)N1C[C@@H](O)C[C@H]1Cc1c(-c2[nH]c3cc(F)ccc3c2C[C@@H]2C[C@H](O)CN2C(=O)[C@H](CC)NC(=O)[C@H](C)NC)[nH]c2cc(F)ccc12 [birinapant],CR or PR,[7],no participant had a CR or PR
same,Subjects with best response of SD,[7],28%
